According to ChEMBL document CHEMBL4038265, “Antiprotozoal Activity-Based Profiling of a Dichloromethane Extract from Anthemis nobilis Flowers” (J Nat Prod, 2017):

Assays:
[1] = system: Trypanosoma brucei rhodesiense; test: Antiprotozoal activity against bloodstream form of Trypanosoma brucei rhodesiense STIB900 after 72 hrs by Alamar Blue assay; format: functional; settings: STIB900, 72 h
[2] = system: L6; test: Cytotoxicity against rat L6 cells after 72 hrs by Alamar Blue assay; format: cell-based; settings: L6, 72 h
Method in brief: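 Rat L6 cytotoxicity IC50 values (μM) are averages of three independent assays.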

[3] = Selectivity index, ratio of IC50 for rat L6 cells to IC50 for Trypanosoma cruzi Tulahuen C4; format: toxicity; settings: read-out: Ratio IC50
[4] = Selectivity index, ratio of IC50 for rat L6 cells to IC50 for bloodstream form of Trypanosoma brucei rhodesiense STIB900; format: toxicity; settings: read-out: Ratio IC50
[5] = system: Leishmania donovani; test: Antiprotozoal activity against amastigote form of Leishmania donovani MHOM/ET/67/L82 after 72 hrs by Alamar Blue assay; format: functional; settings: MHOM/ET/67/L82, 72 h
[6] = Selectivity index, ratio of IC50 for rat L6 cells to IC50 for amastigote form of Leishmania donovani MHOM/ET/67/L82; format: toxicity; settings: read-out: Ratio IC50
[7] = Selectivity index, ratio of IC50 for rat L6 cells to IC50 for erythrocytic stage of Plasmodium falciparum NF54; format: toxicity; settings: read-out: Ratio IC50
[8] = system: Trypanosoma cruzi; test: Antiprotozoal activity against Trypanosoma cruzi Tulahuen C4 infected in rat L6 cells after 96 hrs by beta-galactosidase reporter gene assay; format: functional, cell-based; settings: Tulahuen C4, L6, 96 h
[9] = system: Plasmodium falciparum; test: Antiprotozoal activity against erythrocytic stage of Plasmodium falciparum NF54 after 48 hrs by [3H]- hypoxanthine incorporation assay; format: functional

IC50 [1] [µM] | IC50 [8] [µM] | IC50 [9] [µM] | SMILES | IC50 [2] [µM] | selectivity ratio [3] | selectivity ratio [4] | IC50 [5] [µM] | selectivity ratio [6] | selectivity ratio [7]
0.4 | 9.8 | 1.9 | C=C1C(=O)O[C@H]2/C=C(/C)[C@@H](O)C/C=C(\C=O)C[C@H](OC(=O)/C(C)=C\C)[C@@H]12 | 1.8 | 0.2 | 3.9 | 1.6 | 1.1 | 0.9
0.88 | 31.1 | 7.9 | C=C1C(=O)O[C@H]2/C=C(/C)[C@H](O)C[C@H](O)C(=C)C[C@H](OC(=O)/C(C)=C\C)[C@@H]12 | 7.3 | 0.2 | 8.3 | 23 | 0.3 | 0.9
4.6 | 4.2 | – | C=C(C)C(=O)O[C@H]1C/C(C)=C/C[C@H](O)/C(C)=C\[C@@H]2OC(=O)C(=C)[C@@H]21 | 28.2 | 6.1 | 6.1 | – | – | –
1.2 | 7.3 | 3 | C=C1C(=O)O[C@H]2/C=C(/C)[C@@H](O)C[C@@H]3O[C@]3(C)C[C@H](OC(=O)/C(C)=C/C)[C@@H]12 | 5.3 | 0.7 | 4.5 | 2.7 | 1.9 | 1.8
0.08 | 37.3 | 4.7 | C=C1C(=O)O[C@@H]2/C=C(/C)[C@@H]3C[C@H](O)[C@@](CO)(C[C@H](OC(=O)/C(C)=C\C)[C@@H]12)O3 | 5.1 | 0.1 | 63.1 | 9.8 | 0.5 | 1.1
0.4 | 2.8 | 1.9 | C=C1C[C@H](OC(=O)/C(C)=C\C)[C@H]2C(=C)C(=O)O[C@H]2/C=C(/C)[C@@H](O)CC1=O | 1.5 | 0.5 | 3.9 | 0.5 | 3.1 | 0.8
2.1 | 11.3 | 3.1 | C=C1C(=O)O[C@H]2/C=C(/C)[C@@H](O)C/C=C(\C)C[C@H](OC(=O)/C(C)=C\C)[C@@H]12 | 4.9 | 0.4 | 2.4 | 2.7 | 1.8 | 1.6
0.61 | 29.3 | 7.8 | C=C1C(=O)O[C@H]2/C=C(/C)[C@@H](O)C[C@H](O)C(=C)C[C@H](OC(=O)/C(C)=C\C)[C@@H]12 | 5.1 | 0.2 | 8.3 | 13.2 | 0.4 | 0.6
0.36 | 26.7 | 6.2 | C=C1C(=O)O[C@H]2/C=C(/C)[C@@H](O)C[C@H](O)C(=C)C[C@H](OC(=O)/C(C)=C/C)[C@@H]12 | 5.1 | 0.2 | 14.1 | 5.3 | 1 | 0.8
1.4 | 26.1 | 9.6 | C=C1C(=O)O[C@H]2/C=C(/C)[C@@H](O)C[C@@H](O)/C(C)=C\[C@H](OC(=O)/C(C)=C\C)[C@@H]12 | 5.3 | 0.2 | 3.9 | 8.4 | 0.6 | 0.5

The remaining lines, values behind:

SMILES | IC50 [1] [µM] | IC50 [8] [µM] | IC50 [9] [µM] | IC50 [2] [µM] | selectivity ratio [3] | selectivity ratio [4] | IC50 [5] [µM] | selectivity ratio [6] | selectivity ratio [7]
C=C(C[C@H](OC(=O)/C(C)=C\C)[C@@H]1C(=C)C(=O)O[C@H]1/C=C(\C)C=O)C(C)=O | 0.42 | 5 | 2 | 1.8 | 0.3 | 4.3 | 0.38 | 4.7 | 0.9
COc1cc([C@@H]2c3cc4c(cc3[C@H](O)[C@H]3COC(=O)[C@H]23)OCO4)cc(OC)c1OC [PODOFILOX] | – | – | – | 0.016 | – | – | – | – | –
CCCCCCCCCCCCCCCCOP(=O)([O-])OCC[N+](C)(C)C [MILTEFOSINE] | – | – | – | – | – | – | 0.13 | – | –
C=C1C(=O)O[C@@H](/C=C(\C)C=O)[C@@H]1[C@H](/C=C(/C)C(C)=O)OC(=O)/C(C)=C\C | 1.2 | 11.3 | 2.2 | 5.2 | 0.5 | 4.3 | 0.5 | 11.2 | 2.3
C=C1C(=O)O[C@H]2[C@H]1[C@@H](OC(=O)/C(C)=C\C)CC(=C)[C@@H]1C=C[C@@](C)(O)[C@H]21 | 1.3 | 10.9 | 8.5 | 5.8 | 0.6 | 4.4 | 0.8 | 7.2 | 0.68
O=C(Cn1ccnc1[N+](=O)[O-])NCc1ccccc1 [BENZNIDAZOLE] | – | 2 | – | – | – | – | – | – | –
